HSF1 inhib: HSF1 inhibitors in luciferase reporter cells, primary screen, cell-based, NIH3T3, luminescence; NIH3T3-HGL HSE-luciferase, MG132-induced, luminescence 8 h; stronger effect = lower value; activity change, negative = inhibition, % at 7.5 µM (by protocol); hit rate 0.77% among 300,000;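 active = more than half of replicate wells show activity change below -50%, luminescence cut by over half; inconclusive = some wells, but at most half, below -50%; inactive = no replicate well below -50%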;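 note: luciferase reports HSF-1 transcriptional activity via heat shock element; 0% = median of DMSO wells and -100% = zero luminescence signal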
T cruzi repl: inhibitors of intracellular T. cruzi growth, primary screen, luminescence, NIH3T3 host cells. T. cruzi beta-gal in NIH3T3, 90 h. inhibition, % (test concentration not listed). hit rate 1.4% among 300,000. AID 1885, 2009;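 active = mean inhibition across valid replicates above about 55%, limit read from the data; inconclusive = mean below that limit but half or more replicates reach it; inactive = mean below it, under half of replicates reach it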;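 note: signal also drops with host cell toxicity which is not excluded here; 0% = plate median of DMSO wells and 100% = zero luminescence signal; higher percent means less beta-gal luminescence so fewer parasites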
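Assay system: NIH/3T3 host cells with β-galactosidase reporter T. cruzi; input: 5,000 host fibroblasts per well; compound: single 50 nL compound addition per well in DMSO; timing: ≥90 h infection period, 3 h prior cell attachment; measured by: GalScreen β-gal luminescence, detergent lysis, 60 min; evaluation: percent inhibition of parasite-derived β-gal signal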
Jurkat NFkB inh: inhibitors of induced NF-kB luciferase reporter, primary screen, TCR NF-kB activation inhibitor project, cell-based, luminescence, uHTS | AID 435003, 2010 | Jurkat, PMA/ionomycin-induced NF-kB luciferase reporter | inhibition, % at 4 µM | hit rate 0.53% among 330,000; in the data active = inhibition above about 50%
697 NFkB inh: inhibitors of PMA/ionomycin-induced NF-kB reporter, 697 cells, primary screen, B-cell NF-kB inhibitor project, cell-based, luminescence, uHTS | 697 B-cell NF-kB luciferase reporter, 16 h | inhibition, % at 4 µM | hit rate 0.33% among 330,000; in the data active = inhibition above about 35%
GPR7 antag: GPR7 receptor antagonists, primary screen, cell-based, fluorescence, single concentration; GPR7-expressing cells, fluorescence antagonist assay; Neuropeptides B/W receptor type 1 (Homo sapiens), P48145; hit rate 1.1% among 290,000; inhibition, % at 4.4 µM; in the data active = inhibition above about 16%, passing the limit was not always enough;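 note: cells stimulated with the agonist NPW; 0% = agonist with vehicle and 100% = vehicle without agonist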
Target sequence (P48145 whole entry, looked up): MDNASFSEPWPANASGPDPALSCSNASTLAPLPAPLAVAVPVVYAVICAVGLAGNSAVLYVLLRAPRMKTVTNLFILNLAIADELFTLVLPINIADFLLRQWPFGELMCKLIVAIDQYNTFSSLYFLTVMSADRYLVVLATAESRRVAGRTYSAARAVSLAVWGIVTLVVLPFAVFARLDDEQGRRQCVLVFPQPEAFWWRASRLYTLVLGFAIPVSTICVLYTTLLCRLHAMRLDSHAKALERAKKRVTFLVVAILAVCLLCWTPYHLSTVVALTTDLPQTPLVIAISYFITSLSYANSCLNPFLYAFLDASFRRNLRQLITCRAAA
HSF1 activator: HSF-1 activators, primary screen, NIH3T3-HGL cells, MG132 stress, luminescence, single point; NIH3T3-HGL HSF-1 luciferase reporter, 8 h; 100% = twice DMSO control signal; activation, % at 9 µM; hit rate 1.7% among 300,000; AID 504408, 2011;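 active = mean replicate activation of at least 50% with a set share of replicates each reaching 50%; inconclusive = only one of those two conditions met; inactive = mean below 50% and too few replicates reaching it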;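 note: 0% = median of the neutral control wells and 100% = twice that signal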
Numbers without * were called inactive; ? = inconclusive; nt = not tested or not shown. Shown are actives, neighbours in structure and some others; about 4.8% of the full set was active somewhere.

SMILES | HSF1 inhib | T cruzi repl | Jurkat NFkB inh | 697 NFkB inh | GPR7 antag | HSF1 activator
CCCCSc1ncc(C(=O)OCC)c(N)n1 | 31 | -11 | -123 | -150 | -1 | 64*
C=CCNc1nc(-c2ccccn2)nnc1-c1ccccc1 | -4 | 69* | 1 | 9 | -9 | -2
COc1ccc(C2N(C(=O)CN3CCCC3)CCCN2S(=O)(=O)c2ccccc2)cc1 (stereo not given) | 52 | 0 | -18 | 8 | -1 | 105*
CC(=O)NCCc1nc2ccccc2n1CCCCOc1ccccc1 | 18 | -15 | -40 | -8 | -4 | 54*
CCOC(=O)c1c(C)[nH]c(N=Nc2ccccc2)c1C | 9 | -2 | -97 | -80 | -22 | 47
CCN(CC)c1ccc(/C=N/Nc2nc3ccccc3[nH]2)c(O)c1 | 132 | 59* | 25 | -41 | -2 | 169*
COc1cccc(C(=O)OC2CCN(C)CC2)c1 | -3 | 70* | -11 | -9 | -10 | 14
CCOC(=O)C1CCN(CCCSc2ccccc2)CC1 | 3 | -7 | nt | nt | -2 | -12
COc1ccc(OCC(=O)Nc2ccc3c(c2)nc(CCN2CCOCC2)n3C)cc1 | 0 | -4 | 1 | 1 | -16 | -5
COc1ccc(N2CCN(C(=O)COC(=O)CCOc3ccc(C)cc3)CC2)cc1 | -5 | -15 | 8 | 3 | nt | 1
Nc1ccc(C23CC4CC(CC(CO)(C4)C2)C3)cc1 | -17 | 0 | -11 | -31 | 3 | -22
COc1ccccc1OCC(=O)NC1CCSc2ccccc21 (stereo not given) | nt | nt | 10 | -27 | nt | nt
CCCNc1nc2c(c(=O)n(C)c(=O)n2C)n1Cc1ccc(F)cc1 | -4 | -2 | 6 | -27 | -4 | 10
CSc1cccc(NC(=O)C2CC(=O)N(Cc3ccccc3)C2)c1 (stereo not given) | 0 | 2 | -1 | -12 | -5 | 10
CC(C)(C)c1ccc(OCC(=O)N2CCCCCC2)c(Br)c1 | 37 | ? | -50 | -83 | 12 | 69*
CCCC(C(=O)Nc1ccc(S(=O)(=O)N2CCCC2)cc1)c1ccccc1 (stereo not given) | 0 | 20 | -1 | -14 | nt | 3
O=C(NCc1ccco1)C(c1ccc(F)cc1)N(Cc1cccnc1)C(=O)Cn1nnc2ccccc21 (stereo not given) | 1 | 43 | 5 | 10 | -14 | -16
O=C(O)c1ccc(N/N=C/c2c[nH]c3ccccc23)cc1 | -78* | -1 | 35 | -93 | -5 | -80
O=C(CSc1cccs1)Nc1cccc2ccccc12 | 24 | -6 | -47 | -3 | -5 | 63*
C=CCNC(=S)NNC(=O)c1cc(O)ccc1O | 1 | -6 | -10 | 9 | -1 | -6
COc1cccc(/C=C2\SC(=S)N(CCCC(=O)N(CCO)c3ccccc3)C2=O)c1 | -9 | 45 | 20 | -13 | -17 | -14
O=C(C1CC1)N1CCc2sccc2C1c1ccc(Cl)cc1 (stereo not given) | 2 | 2 | 0 | 9 | 2 | 2
Cc1nc2sccn2c(=O)c1S(=O)(=O)Nc1ccc(N2CCN(S(C)(=O)=O)CC2)cc1 | -4 | -3 | -10 | 9 | 2 | 8
Cc1cccc(C)c1NC(=S)N/N=C/c1ccc(OCCC(C)C)cc1 | 0 | 63* | 7 | -12 | -12 | 21
O=C(O)COCC(=O)Nc1ccc(-n2nc(C(F)(F)F)cc2-c2cccs2)cc1 | -8 | -16 | 8 | 17 | -1 | -15
CCOC(=O)C[C@H]1c2cc(C(F)(F)F)ccc2S(=O)(=O)N1C(C)C | -8 | -15 | 8 | 6 | nt | -3
C=CCN(c1ccccc1Cl)S(=O)(=O)c1cccc(C(=O)NCCc2ccc(OC)cc2)c1 | 8 | 31 | 3 | -6 | -10 | 28
Cc1ccc(C(=O)Nc2nnc(C3CCCCC3)s2)o1 | 37 | -3 | -70 | -133 | -9 | 68*
Nc1ccc(S(=O)(=O)NNC(=O)C(=O)NNc2ccccc2)cc1 | -5 | 67* | 10 | 16 | -9 | 3
CCCS(=O)(=O)N1CCCC(C(=O)NCCCN(CC)c2cccc(C)c2)C1 (stereo not given) | 27 | 16 | -17 | -3 | -9 | 56*
